# High-throughput results as filed in PubChem BioAssay.
# A selection: hits, their analogues and other compounds. The true share with any hit is near 4.3%.
# ALR inh: human ALR oxidase inhibition via reduced H2O2; P55789; purified ALR, DTT oxidation, H2O2 HRP-luminol luminescence; inhibition, % (test concentration not listed); 3.8% of 290,000 active; AID 485317;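 active means mean replicate inhibition above about 79%, with every replicate also reaching it, limit read from the data; inconclusive means only one of the two criteria met; inactive means mean below limit and not every replicate reaching it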
# Target sequence (P55789 whole entry, looked up): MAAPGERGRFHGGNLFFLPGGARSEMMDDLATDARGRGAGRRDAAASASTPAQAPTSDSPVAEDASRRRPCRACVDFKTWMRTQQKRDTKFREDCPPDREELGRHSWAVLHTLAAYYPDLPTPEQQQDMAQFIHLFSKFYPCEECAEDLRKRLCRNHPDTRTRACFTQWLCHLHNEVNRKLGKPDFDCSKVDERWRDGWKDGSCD
# Rin1-Abl PPI inh: blocks binding of human Rin1 to Abl; 0.4% of 360,000 active; TR-FRET Rin1/Abl binding, biochemical; P00519+Q13671; inhibition, % at 7.35 µM; in the data active means inhibition above about 5%, passing the limit was not always enough
# UBC9 SUMO inh: SUMOylation inhibition; AID 2006; P63279; 0.36% of 290,000 active; HTRF SUMOylation assay, SAE1/SAE2 + UBC9, in vitro; inhibition, % at 35 µM; in the data active means inhibition above about 50%, passing the limit was not always enough; inconclusive means no clear call, values can overlap the other calls
# Target sequence (P63279 whole entry, looked up): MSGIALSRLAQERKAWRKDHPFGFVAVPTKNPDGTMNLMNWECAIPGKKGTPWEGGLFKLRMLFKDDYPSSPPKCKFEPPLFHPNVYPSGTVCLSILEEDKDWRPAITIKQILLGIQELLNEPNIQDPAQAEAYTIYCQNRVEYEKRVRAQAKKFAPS
# PREPL inh: inhibitors of human prolyl oligopeptidase-like enzyme PREPL; 0.68% of 320,000 active; recombinant PREPL, fluorescence polarization activity-based probe; inhibition, % at 5.96 µM;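 further: 0% = enzyme with DMSO and 100% = wells lacking enzyme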
# RBBP9 inhibitor: inhibitors of human serine hydrolase RBBP9. 0.2% of 220,000 active. inhibition, % at 7.94 µM. recombinant RBBP9, FP-Rh probe fluorescence polarization. O75884. AID 1515;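 active means inhibition above the campaign mean of all tested compounds plus 3 SD, cut at about 14% in these data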;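 further: plate controls were DMSO wells with RBBP9 for no effect and wells lacking RBBP9 protein for full effect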
#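 Controls: DMSO-treated enzyme wells and wells lacking RBBP9 | Material: RBBP9 protein | Technique: Fluorescence polarization | Replication: Single well per compound, no replicates | Buffer or medium: Tris-NaCl-Pluronic buffer, pH 8.0 | Timing: 30 min compound preincubation, 45 min probe labeling, 25 °C | Read-out basis: Percent inhibition from mP, scaled between DMSO and no-protein wells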
# UBC13 polyUb: human UBC13 polyubiquitination inhibition. P61088. UBC13 polyubiquitin chain formation, TR-FRET. AID 485273. inhibition, % at 20 µM. 0.47% of 330,000 active; in the data active means inhibition above about 45%, passing the limit was not always enough; inconclusive means no clear call, values can overlap the other calls
# Target sequence (P61088 whole entry, looked up): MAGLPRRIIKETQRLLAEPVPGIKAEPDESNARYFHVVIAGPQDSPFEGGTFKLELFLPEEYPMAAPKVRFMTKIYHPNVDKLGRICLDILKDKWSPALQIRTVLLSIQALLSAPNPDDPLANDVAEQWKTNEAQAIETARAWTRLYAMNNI
# PREPL inh cf: human PREPL inhibition, confirmation. 67% of 2,000 active. recombinant PREPL, fluorescence polarization activity probe. AID 2803. inhibition, % at 5.96 µM. shares compounds with PREPL inh;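 further: 0% = protein with DMSO and 100% = wells lacking protein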
# * hit, by the source's call; ? = inconclusive; . = no result shown; + = active, no number. Unless noted, no stated cut-off is given here; in the data, active means inhibition above about 43%; inactive means the rest.
SMILES,ALR inh,Rin1-Abl PPI inh,UBC9 SUMO inh,PREPL inh,RBBP9 inhibitor,UBC13 polyUb,PREPL inh cf
O=C(OCCOc1ccccc1)c1n[nH]c2ccccc12,10.0,0.5,3.4,-10.7,-7.2,9.9,.
Cc1ccccc1NC(=O)C(C#N)Cc1cccnc1 (centres undefined),23.6,-4.3,8.5,70.3*,-1.1,3.9,1.3
Cc1[nH]c2ccccc2c1C(c1ccncc1)N1CCN(c2ccccn2)CC1 (centres undefined),32.1,-4.0,-9.4,+,10.7,-2.2,12.6
C[C@@H]1CC=C[C@H]2[C@H]1C(=O)N(Cc1ccccc1)[C@H]2c1ccc(F)c(-c2ccc(N(C)C)cc2)c1,.,4.4,-1.0,8.3,.,2.2,.
CCC(CO)Oc1cc(NCc2ccccc2Cl)c2ncn(C(C)C)c2c1 (centres undefined),16.0,-1.5,.,59.7*,.,3.6,29.6
O=[N+]([O-])c1ccc2c(c1)C(N1CCOCC1)/C(=C/COc1ccc(F)cc1)O2 (centres undefined),1.6,-0.7,-9.4,47.6*,-6.8,-5.0,36.2
O=C(CSc1ccc(Cl)cc1)Nc1ccc(N2CCN(C(=O)c3ccco3)CC2)cc1,-16.1,-2.6,-0.6,48.0*,2.1,3.5,48.6*
Cc1ccc(S(=O)(=O)Nc2ccc3c(c2)C(=O)N([C@H](C)CO)C[C@H](C)[C@@H](CN(C)C(=O)Nc2ccc(C(F)(F)F)cc2)O3)cc1,.,0.9,.,45.4*,.,3.5,39.5
CCCCCCN(C(=O)CCl)c1ccccc1,-3.3,0.4,9.4,-4.4,-1.9,-7.7,.
CCN(CC)c1ccc(C(=O)Nc2cccc(F)c2)cc1,10.1,0.7,1.0,16.1,-1.1,0.4,.
O=C(O)c1cc(S(=O)(=O)N2CCN(S(=O)(=O)c3ccccc3)CC2)ccc1Cl,.,3.7,8.9,8.2,.,-9.9,.
O=C(O)c1ccccc1NS(=O)(=O)c1ccc(NN=Cc2cccc(Cl)c2)c([N+](=O)[O-])c1,.,-1.4,.,53.4*,.,-46.8,44.7*
Cc1cc(N2CCN(C)CC2)nc2ccc(NC(=O)CCC(=O)N3CCN(c4ccc([N+](=O)[O-])cc4)CC3)cc12,20.7,-7.9,16.8,66.4*,.,-14.9,60.4*
CCn1c(NCc2ccc(N(C)C)cc2)nc2ccccc21,49.9,0.3,-12.3,15.7,-5.4,-8.2,.
O=C1OCc2ccc([N+](=O)[O-])cc21,.,-1.9,.,.,.,.,.
CCOc1ccc(C(=O)Cc2ccccc2)cc1,.,-0.3,.,.,.,.,.
COc1ccc(-c2cn(Cc3ccc4c(c3)C(=O)c3ccccc3C4=O)nn2)cc1,3.3,0.2,10.3,48.4*,.,-5.8,37.3
CCN(CC)C(=O)[C@H]1CC(CC(=O)NCc2ccc(OC)c(OC)c2)C(=O)N2CCc3c([nH]c4ccc(OC)cc34)[C@]12C (some centres undefined),.,-0.7,.,.,.,.,.
O=C(NCCc1c[nH]c2ccccc12)c1ccccc1,.,-4.3,-2.9,2.2,.,-1.8,.
COc1ccc(C(c2oc(CO)cc(=O)c2O)c2oc(CO)cc(=O)c2O)cc1OC,4.9,-0.9,7.9,9.2,-0.2,-5.2,.
O=c1c2ccc([N+](=O)[O-])cc2ncn1CCOc1ccccc1,19.0,-1.8,-2.4,44.4*,3.3,-0.5,32.7
CN(C)c1ccc(C(CNC(=O)c2ccccc2F)c2c[nH]c3ccccc23)cc1 (centres undefined),18.3,3.0,-8.4,47.2*,-3.6,-32.4,51.2*
COc1ccc(CCNC(=O)c2cc(C)oc2C)cc1OC,-1.5,5.7,-14.9,14.9,.,-7.3,.
Cc1c([N+](=O)[O-])cc(C(=O)Nc2ccc(NC(=O)c3ccco3)cc2)cc1[N+](=O)[O-],0.4,-3.3,11.7,-8.4,.,1.0,.
Cc1ccc2c(c1)C1CN(C)CCC1N2Sc1ccccc1[N+](=O)[O-] (centres undefined),.,-5.6,-10.4,45.1*,-0.8,-4.5,38.1
SMILES,ALR inh,Rin1-Abl PPI inh,UBC9 SUMO inh,PREPL inh,RBBP9 inhibitor,UBC13 polyUb,PREPL inh cf
N#Cc1ccc(OCC(=O)N2CCCC2=O)cc1,1.3,-1.9,.,0.8,.,-10.9,.
CCC(=O)Oc1ccc2c(C)cc(=O)oc2c1C(=O)c1ccccc1,0.8,-1.3,-5.0,5.1,-3.8,.,.
CC1=CC(C)(C)Nc2ccc(OC(=O)CCN3C(=O)c4ccccc4C3=O)cc21,-0.9,0.3,-17.0,79.1*,-3.9,4.7,78.3*
Cc1ccc(Nc2c(-c3ccccn3)nc3cc(C)ccn23)cc1,98.5*,-6.0,-61.2,73.9*,0.0,41.6,58.4*
COc1ccc(NS(=O)(=O)c2ccc(NN=Cc3ccc(C(=O)O)cc3)c([N+](=O)[O-])c2)cc1,-8.2,.,.,45.1*,.,-101.2,40.0
CC1=C(C(=O)OC(C)C)C(c2coc3ccccc3c2=O)C2=C(CCCC2=O)N1 (centres undefined),3.9,-2.0,-2.8,-0.8,-10.2,-4.4,.
CCOc1ccc(C(C(=O)NCC2CCCO2)N(Cc2ccccc2)C(=O)c2snc(C(N)=O)c2N)cc1 (centres undefined),2.2,-1.1,10.4,-7.5,.,13.7,.
Cc1ccc(S(=O)(=O)N2CCC(C(=O)NCCN3CCOCC3)CC2)cc1,.,-3.2,.,.,.,.,.
CCC(CC)c1nnc(NC(=O)C23CC4CC(CC(NC(C)=O)(C4)C2)C3)s1,-2.0,-0.7,8.6,4.4,.,-0.7,.
CC(C)C[C@@H]1CN=C(N)N1C[C@@H]1CCCN1C[C@@H](C(C)C)N1C[C@@H](Cc2ccccc2)N(CCc2ccc(Cl)c(Cl)c2)C1=N,.,-2.6,.,70.4*,.,15.1,64.0*
CC(=O)N1CCN(c2ccc(NCc3ccc(C)cc3)cc2)CC1,98.8*,1.7,2.5,74.0*,-1.2,5.2,46.2*
COC(=O)c1ccc(Cl)c(NC(=O)CSc2nnc(-c3ccncc3)o2)c1,-3.2,0.4,2.0,1.9,.,-15.1,.
C[C@H]1CN([C@@H](C)CO)C(=O)Cc2cc(NS(C)(=O)=O)ccc2O[C@@H]1CN(C)Cc1ccc(Cl)c(Cl)c1,.,3.9,.,47.2*,.,8.8,32.6
O=Cc1ccccc1OCCOc1ccc([N+](=O)[O-])cc1,8.4,-2.0,24.7,43.1*,-11.8,-11.5,39.8
CCCc1nnc(NC(=O)c2cn(CC)c3cc(N4CCN(C)CC4)c(F)cc3c2=O)s1,-3.1,3.0,8.7,-4.3,-1.7,3.9,.
Cc1nc2cc(N)ccc2n1C1CCCCC1,99.7*,-4.0,1.9,48.8*,-6.4,-5.6,5.7
COc1ccccc1-c1cnc(C(O)c2ccc(C(C)(C)C)cc2)[nH]1 (centres undefined),.,-1.4,.,.,.,.,.
O=C1CCCC2=C1C(c1cccs1)Nc1ccccc1N2 (centres undefined),.,-1.1,13.9,10.3,-7.6,0.6,.
CC(C(=O)Nc1nc(-c2ccc(F)c(F)c2)cs1)N1C(=O)C2CC=CCC2C1=O (centres undefined),-0.1,-0.3,.,12.9,.,6.0,.
